In series [1] the target is Glycogen synthase kinase-3 beta (Homo sapiens, UniProt P49841). As to the kind of experiment: Inhibition of human recombinant GSK3beta using GSM as substrate incubated for 30 mins by luminescence based assay.
The target in a further series is Histone deacetylase 1 (Homo sapiens, UniProt Q13547). As to the kind of experiment: Inhibition of human recombinant his tagged HDAC1 expressed in baculovirus infected […] insect cells using tertbutyloxycarbonyl (Boc)-(Ac)-Lys-7-amino-4-methylcoumarin as substrate incubated for 1 hr by fluorescence based assay.
In series [2] the target is T1, Protein deacetylase HDAC6 (Homo sapiens, UniProt Q9UBN7).
T1 sequence (Q9UBN7 whole entry): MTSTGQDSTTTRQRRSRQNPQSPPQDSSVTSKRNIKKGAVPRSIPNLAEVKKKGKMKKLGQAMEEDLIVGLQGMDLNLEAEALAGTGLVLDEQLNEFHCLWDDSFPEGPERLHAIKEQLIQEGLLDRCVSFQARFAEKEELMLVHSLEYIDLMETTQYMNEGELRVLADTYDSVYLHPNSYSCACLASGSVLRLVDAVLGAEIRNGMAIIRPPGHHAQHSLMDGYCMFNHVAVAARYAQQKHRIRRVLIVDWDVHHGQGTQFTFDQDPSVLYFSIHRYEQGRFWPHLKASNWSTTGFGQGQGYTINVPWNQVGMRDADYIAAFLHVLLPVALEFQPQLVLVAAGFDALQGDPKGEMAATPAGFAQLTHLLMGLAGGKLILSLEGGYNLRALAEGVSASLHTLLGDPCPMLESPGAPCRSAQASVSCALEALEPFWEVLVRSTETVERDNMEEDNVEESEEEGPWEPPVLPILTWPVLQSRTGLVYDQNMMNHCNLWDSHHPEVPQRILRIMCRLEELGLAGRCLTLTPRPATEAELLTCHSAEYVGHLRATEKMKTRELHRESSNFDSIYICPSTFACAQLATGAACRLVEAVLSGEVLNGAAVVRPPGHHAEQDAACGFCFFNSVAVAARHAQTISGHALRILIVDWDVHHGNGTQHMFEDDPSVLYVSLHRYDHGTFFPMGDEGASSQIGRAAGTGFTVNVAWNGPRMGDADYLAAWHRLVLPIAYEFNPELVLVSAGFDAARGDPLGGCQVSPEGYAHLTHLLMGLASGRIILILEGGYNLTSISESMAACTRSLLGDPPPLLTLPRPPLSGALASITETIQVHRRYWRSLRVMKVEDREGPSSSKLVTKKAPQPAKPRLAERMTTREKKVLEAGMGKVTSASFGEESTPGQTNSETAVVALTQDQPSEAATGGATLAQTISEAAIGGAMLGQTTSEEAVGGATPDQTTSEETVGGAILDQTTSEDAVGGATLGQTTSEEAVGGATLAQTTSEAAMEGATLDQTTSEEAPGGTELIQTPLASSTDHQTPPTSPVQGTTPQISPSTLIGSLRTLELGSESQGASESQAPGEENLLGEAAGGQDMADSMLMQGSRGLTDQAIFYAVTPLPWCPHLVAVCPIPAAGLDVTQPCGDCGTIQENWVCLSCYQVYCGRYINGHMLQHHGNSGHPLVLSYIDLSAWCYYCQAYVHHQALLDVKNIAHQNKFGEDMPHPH
As to the kind of experiment: Inhibition of human recombinant his tagged HDAC6 expressed in baculovirus infected […] insect cells using batcp as substrate incubated for 1 hr by fluorescence based assay.

Series [3] concerns SH-SY5Y. The experiment in a line: Cytotoxicity against human SH-SY5Y cells up to 100 uM incubated for 24 hrs by MTS assay. Format: cell-based. In outline:
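SH-SY5Y cells exposed to test compound for 24 h at 37 °C; viability read by MTS assay and expressed as % of untreated control.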
Background: Tetrazolium dyes change colour on reduction, which living cells bring about.

Series [4] relates to SH-SY5Y. The experiment in a line: Cytoprotective activity against human SH-SY5Y cells assessed as restoration of H2O2-induced p53 expression level at 10 uM incubated for 24 hrs. In kind it is functional, cell-based. In outline: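 SH-SY5Y cells exposed to H2O2 (50 μM) with or without test compound (10 μM); p53 protein levels then measured.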
The subject of series [5] is Cerebellar granule neurone. The experiment in a line: Neuroprotective activity against 6-OHDA-induced cell death in Wistar rat primary cerebellar granule neurons at 5 uM preincubated for 6 hrs followed by 6-OHDA addition and measured after 24 hrs by MTT assay. In kind it is functional, cell-based. The gist of the method: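 Primary differentiated cerebellar granule neurons challenged with 6-OHDA with or without test compound; viability assessed; mean ± SE of at least 3 experiments in quadruplicate, one-way ANOVA with Bonferroni post hoc test.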

Series [6] concerns SH-SY5Y. As to the kind of experiment: Induction of neurogenesis in human SH-SY5Y cells assessed as stimulation of neurite outgrowth at 10 uM incubated for 72 hrs by phase contrast microscopic analysis. In kind it is functional, cell-based. In outline:
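SH-SY5Y cells treated 72 h at 10 μM, retinoic acid (10 μM) as positive control; neurite-bearing cells scored from images taken at 20× magnification.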

Series [7] has as its system Microglia. The experiment in a line: Immunomodulatory activity in LPS treated Wistar rat primary microglial cells assessed as decrease in NOS2 expression level at 5 to 50 uM incubated for 24 hrs by western blot analysis. Format: functional, cell-based. The gist of the method: (§1)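 Primary microglial cells treated 24 h with LPS in presence or absence of test compound; NOS2, MRC1 and TREM2 protein assessed by Western blot, normalized to GAPDH.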
In general terms: Immunoblotting shows a protein as a band on a membrane.

In series [8] the test system is Microglia. The experiment in a line: Immunomodulatory activity in LPS treated Wistar rat primary microglial cells assessed as effect on TREM2 expression level at 5 to 50 uM incubated for 24 hrs by western blot analysis. Format: functional, cell-based. In outline:
as §1

Series [9] is described as follows: Toxicity in zebra fish embryo at 25 uM dosed at 5 hpf and measured after 44 to 48 hpf by microscopic based assay. In kind it is organism-based, Danio rerio. The following applies: zebrafish, in vivo.
The nature of series [10]: Toxicity in zebra fish embryo assessed as lethality at < 100 uM dosed at 5 hpf and measured after 44 to 48 hpf by microscopic based assay. Particulars: zebrafish, in vivo. In kind it is organism-based, Danio rerio. The gist of the method: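 Wild-type zebrafish embryos exposed to the compound at concentrations below 100 μM, including 25, 50 and 75 μM. Control embryos were kept in 2% DMSO vehicle. Embryos were scored for lethality, and their morphology, including tail and eye formation, was inspected by imaging.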

Series [11] can be described thus: Toxicity in zebra fish embryo assessed as stunted tail at 50 to 75 uM uM dosed at 5 hpf and measured after 44 to 48 hpf by microscopic based assay. Format: organism-based, Danio rerio. The following applies: zebrafish, in vivo.
The nature of series [12]: Toxicity in zebra fish embryo assessed as crooked tail at 50 to 75 uM uM dosed at 5 hpf and measured after 44 to 48 hpf by microscopic based assay. In kind it is organism-based, Danio rerio. Particulars: zebrafish, in vivo.
A short description of series [13]: Toxicity in zebra fish embryo assessed as malformation of eye at 75 uM uM dosed at 5 hpf and measured after 44 to 48 hpf by microscopic based assay. Format: organism-based, Danio rerio. Particulars: zebrafish, in vivo.
Series [14] is described as follows: Toxicity in zebra fish embryo assessed as development perturbation at 75 uM dosed at 5 hpf and measured after 44 to 48 hpf by microscopic based assay. The following applies: zebrafish, in vivo. In kind it is organism-based, Danio rerio.
The target in series [15] is Histone deacetylase (Homo sapiens) (UniProt Q13547+O15379+Q9UBN7+Q92769+Q9UQL6+Q8WUI4+Q9BY41+Q96DB2+P56524+Q9UKV0+Q969S8). The experiment in a line: Inhibition of HDAC in human SH-SY5Y cells assessed as increase in acetylation of histone 3 at lysines 9/14 at 5 uM incubated for 30 hrs by Western blot analysis. Format: cell-based. The gist of the method: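 Human neuroblastoma SH-SY5Y cells treated 30 h at 0.1, 1.0 and 5.0 μM; cell lysates probed by Western blot for acetylated α-tubulin (HDAC6 cellular marker) and histone H3 acetylated at lysines 9/14 (H3K9K14ac).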

Activity calls are given as the source filed them. No cut-off for these calls is given here.

Here are results for 1 molecule from ChEMBL document CHEMBL4433211, “Discovery of the First-in-Class GSK-3β/HDAC Dual Inhibitor as Disease-Modifying Agent To Combat Alzheimer's Disease” (ACS Med Chem Lett, 2019).

Chain of Histone deacetylase 1 (Q13547 whole entry): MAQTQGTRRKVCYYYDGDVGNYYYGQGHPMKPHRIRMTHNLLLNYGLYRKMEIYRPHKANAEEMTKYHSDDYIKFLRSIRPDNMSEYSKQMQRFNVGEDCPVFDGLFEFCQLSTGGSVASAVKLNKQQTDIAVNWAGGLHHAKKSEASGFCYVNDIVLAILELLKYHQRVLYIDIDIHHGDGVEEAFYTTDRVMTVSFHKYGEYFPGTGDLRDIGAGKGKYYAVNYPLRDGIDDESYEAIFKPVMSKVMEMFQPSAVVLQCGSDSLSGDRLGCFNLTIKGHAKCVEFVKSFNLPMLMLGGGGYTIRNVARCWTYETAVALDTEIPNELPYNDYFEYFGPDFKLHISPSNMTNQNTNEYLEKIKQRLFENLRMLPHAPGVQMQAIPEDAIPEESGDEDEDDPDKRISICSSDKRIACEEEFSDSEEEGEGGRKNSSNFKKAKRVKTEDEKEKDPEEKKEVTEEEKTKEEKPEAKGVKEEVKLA
Chain of Glycogen synthase kinase-3 beta (P49841 whole entry): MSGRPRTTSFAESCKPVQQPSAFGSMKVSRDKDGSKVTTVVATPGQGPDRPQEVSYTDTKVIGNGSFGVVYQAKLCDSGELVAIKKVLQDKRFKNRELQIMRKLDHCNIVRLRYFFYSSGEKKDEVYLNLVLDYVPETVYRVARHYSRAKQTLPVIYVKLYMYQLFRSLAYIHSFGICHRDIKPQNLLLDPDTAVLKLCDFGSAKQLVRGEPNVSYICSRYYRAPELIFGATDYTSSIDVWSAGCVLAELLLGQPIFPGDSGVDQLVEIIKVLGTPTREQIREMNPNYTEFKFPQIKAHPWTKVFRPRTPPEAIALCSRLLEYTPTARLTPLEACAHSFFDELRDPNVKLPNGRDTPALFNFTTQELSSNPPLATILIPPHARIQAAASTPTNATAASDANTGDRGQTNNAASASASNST

As a reminder, the IC50 is the concentration that gives 50% inhibition. On to `O=C(CCCCCNC(=S)Nc1ccc2c(c1)C(=O)NC2=O)NO`, for which the IC50 amounted to 2.69 µM in series [1], 12.8 µM at Histone deacetylase 1 and 3.19 µM in [2]. In addition, the Activity result with SH-SY5Y [3] is reported as “Non-Toxic”; in series [9] it was “Non-Toxic”; in series [10], “Non-Toxic”; in [11], “Toxic”; in series [12], “Toxic”; in series [13] it was “Toxic”. Besides, in series [14], the Activity result is reported as “Toxic”. Also, the result (in the series on SH-SY5Y [4]; in series [5]; with SH-SY5Y [6]; with Microglia [7]) was Active. The outcome with Microglia [8] was inactive. Also, the inhibition entry in series [15] is “inactive”.
